Data published in ChEMBL document CHEMBL1151941, “Inhibition of influenza virus infections by sialylgalactose-binding peptides selected from a phage library” (J Med Chem, 2009).
Activity calls are given as the source filed them. The rule behind the calls is not given here. Where a SMILES comes first, the peptide text is derived from it. The star is where a group is joined. Stearoyl = CCCCCCCCCCCCCCCCCC(=O)*

Experiments:
[1] = Binding affinity to ganglioside GM3 by ELISA relative to wild type fd phage clone
Procedure, shortened: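 GM3 monolayer was transferred from TBS (20 °C, 30 mN m-1) onto a BSA-blocked plastic plate. Phage clones (0.05-5 nM in TBS) were incubated 30 min at 4 °C. Detection used anti-fd antibody, then peroxidase anti-rabbit IgG (each 1 h, 4 °C), with o-phenylenediamine. ΔA was read at 492 nm in triplicate and expressed relative to wild-type fd phage.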

[2] = Binding affinity to ganglioside GlcCer by quartz crystal microbalance method
[3] = Ratio of Kd for ganglioside GM3 to Kd for ganglioside 6'GM3
[4] = Binding affinity to ganglioside GM3 by quartz crystal microbalance method
[5] = Binding affinity to ganglioside 6'GM3 by quartz crystal microbalance method
[6] = Binding affinity to ganglioside GalCer by quartz crystal microbalance method
[7] = Ratio of Kd for ganglioside GM3 to Kd for ganglioside GalCer
[8] = Ratio of Kd for ganglioside GM3 to Kd for ganglioside GlcCer
[9] = Critical micellar concentration of the compound; type: physicochemical
Procedure, shortened: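 N-stearoyl peptide amide was suspended in PBS containing 1 μM N-phenyl-1-naphthylamine and diluted to 1 nM-0.1 mM. Fluorescence (ex 350, em 450 nm) was read at 25 °C. The cmc is taken at the intersection of two straight lines in the intensity-versus-concentration plot.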

Influenza A virus = assay: Antiviral activity against Influenza A virus (A/Puerto Rico/8/34(H1N1)) infected in MDCK cells after 30 mins by crystal violet-based plaque assay; type: functional, organism-based; conditions: A/Puerto Rico/8/1934(H1N1), 0.5 h
Procedure, shortened: (§1)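 MDCK cells in 6-well plates were exposed for 30 min at 37 °C, 5% CO2, to 0.2 mL virus (50-200 pfu) with C18-peptide from PBS stock (2 or 10 mM). After a PBS wash, cells were overlaid with 0.6% agarose/MEM (DEAE-dextran, HEPES, acetyltrypsin, BSA) for 2 days. Living cells were stained and plaques counted. IC50 is the concentration giving 50% inhibition.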

H3N2 subtype = assay: Antiviral activity against Influenza A virus (A/Aichi/2/1968(H3N2)) infected in MDCK cells after 30 mins by crystal violet-based plaque assay; type: functional, organism-based; conditions: 0.5 h; procedure, shortened: as §1
[10] = Selectivity ratio of Kd for ganglioside GalCer to Kd for ganglioside GM3
B16 [11] = assay: Binding affinity to ganglioside GM3 in mouse B16 cells at 1 to 10 nM by flow cytometry; type: cell-based
Procedure, shortened: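 B16 monolayer cells (2×10^5) were given serially diluted phage (0.5-10 nM) in 1% BSA/PBS for 1 h on ice. After washes, they were labelled with anti-fd antibody and then FITC anti-rabbit IgG (each 0.5 h on ice) and analysed by flow cytometry.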

B16 [12] = assay: Inhibition of binding affinity to ganglioside GM3 in mouse B16 cells at 10 nM by flow cytometry in presence of 1 mM Neu5Ac; type: cell-based
Procedure, shortened: (§2)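 B16 cells (2×10^5) were incubated 1 h on ice with phage (10 nM) with or without 1 mM Neu5Ac, Glc or GlcU. They were washed in 1% BSA/PBS, labelled with anti-fd antibody and FITC-conjugated antibody, and analysed by flow cytometry.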

B16 [13] = assay: Inhibition of binding affinity to ganglioside GM3 in mouse B16 cells at 10 nM by flow cytometry in presence of GlcU; type: cell-based; procedure, shortened: as §2
B16 [14] = assay: Inhibition of binding affinity to ganglioside GM3 in mouse B16 cells at 10 nM by flow cytometry in presence of Glc; type: cell-based; procedure, shortened: as §2
B16 [15] = assay: Inhibition of binding affinity to ganglioside GM3 in mouse B16 cells pretreated with neuraminidase at pH 6.5 at 10 nM by flow cytometry; type: cell-based
Procedure, shortened: (§3)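 Sialic acid was removed from B16 cells (2×10^5) with 0.05 units Arthrobacter ureafaciens neuraminidase for 90 min at 37 °C, pH 6.5 or 7.4. After three washes, cells took 10 nM phage and were labelled with anti-fd antibody and FITC-conjugated antibody for flow cytometry.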

B16 [16] = assay: Inhibition of binding affinity to ganglioside GM3 in mouse B16 cells pretreated with neuraminidase at pH 7.4 at 10 nM by flow cytometry; type: cell-based; procedure, shortened: as §3
[17] = Binding affinity to ganglioside GM3 at 10 uM

Which fold change (FC) [1] does the source give for H-GWYSSRHYVRSLNGL-OH here?
Its fold change (FC) is 1.4.

Which fold change (FC) [1] does the source give for H-RAVWRHSVATPSHSV-OH here?
The fold change (FC) was 1.5.

What about the Kd ([2]; read-out: Kd) of the same compound?
Its Kd is over 70 µM.

What about the Ratio [3] of the same compound?
The Ratio was 0.2.

And the Kd ([4]; read-out: Kd)?
Its Kd is 0.41 µM.

And the Kd ([5]; read-out: Kd)?
The Kd was 2 µM.

What about the Kd ([6]; read-out: Kd) of the same compound?
Its Kd is over 70 µM.

And the Ratio [7]?
The Ratio was under 0.006.

What about the Ratio [8] of the same compound?
Its Ratio is under 0.006.

With `CC(C)C[C@H](NC(=O)[C@H](CO)NC(=O)[C@H](CC(=O)O)NC(=O)[C@H](Cc1ccccc1)NC(=O)[C@H](C)NC(=O)[C@H](C)NC(=O)[C@H](CCCN)NC(=O)[C@H](C)NC(=O)[C@@H]1CCCN1C(=O)[C@H](CC(=O)O)NC(=O)[C@H](CC(=O)O)NC(=O)CNC(=O)[C@H](CCC(=O)O)NC(=O)[C@H](C)N)C(=O)N[C@@H](CCC(N)=O)C(=O)O` as the compound, how does the Kd [2] read?
The Kd was “Not Active”.

And the Kd [4]?
The Kd was “Not Active”.

What about the Kd [5] of the same compound?
Its Kd is “Not Active”.

What about the Kd [6] of the same compound?
Its Kd is “Not Active”.

Which CMC [9] does the source give for `CCCCCCCCCCCCCCCCCC(=O)NCC(=O)N[C@@H](Cc1c[nH]c2ccccc12)C(=O)N[C@@H](Cc1c[nH]c2ccccc12)C(=O)N[C@@H](Cc1ccc(O)cc1)C(=O)N[C@@H](CCCCN)C(=O)NCC(=O)N[C@@H](CCCNC(=N)N)C(=O)N[C@@H](C)C(=O)N[C@@H](CCCNC(=N)N)C(=O)N1CCC[C@H]1C(=O)N[C@H](C(=O)N[C@@H](CO)C(=O)N[C@@H](C)C(=O)N[C@H](C(=O)N[C@@H](C)C(N)=O)C(C)C)C(C)C` (Stearoyl-GWWYKGRARPVSAVA-NH2) here?
The CMC was 0.8 µM.

What about the IC50 (Influenza A virus) of the same compound?
Its IC50 is 3.2 µM.

And the IC50 (H3N2 subtype)?
The IC50 was over 10 µM.

For H-QQLVYNWWAVSSARR-OH, which fold change (FC) [1] is on record?
The fold change (FC) was 1.1.

Which fold change (FC) [1] does the source give for H-WRGVYFGDRWLGSQP-OH here?
Its fold change (FC) is 1.6.

Which results are given for `CCCCCCCCCCCCCCCCCC(=O)N[C@@H](C)C(=O)N[C@@H](CCC(=O)O)C(=O)N[C@H](C(=O)N[C@H](C(=O)N[C@@H](CCC(=O)O)C(=O)N[C@@H](CO)C(=O)N[C@@H](CS)C(=O)N[C@@H](CC(C)C)C(=O)N[C@@H](C)C(=O)N[C@@H](CCCCN)C(=O)N1CCC[C@H]1C(=O)N[C@@H](Cc1cnc[nH]1)C(=O)N[C@H](C(=O)N[C@@H](CCC(=O)O)C(=O)N[C@@H](CC(N)=O)C(N)=O)[C@H](C)O)C(C)C)[C@@H](C)O`?
CMC [9]: 0.8 µM; IC50 (Influenza A virus): 66 µM; IC50 (H3N2 subtype): > 100 µM

With H-RAVWRHSVATPSHSV-NH2 as the compound, how does the IC50 (Influenza A virus) read?
Its IC50 is over 500 µM.

With `CCCCCCCCCCCCCCCCCC(=O)N[C@@H](CC(=O)O)C(=O)N[C@@H](Cc1ccccc1)C(=O)N[C@@H](CCCNC(=N)N)C(=O)N[C@@H](CCCNC(=N)N)C(=O)N[C@@H](CC(C)C)C(=O)N1CCC[C@H]1C(=O)NCC(=O)N[C@@H](C)C(=O)N[C@@H](Cc1ccccc1)C(=O)N[C@@H](Cc1c[nH]c2ccccc12)C(=O)N[C@@H](CCC(N)=O)C(=O)N[C@@H](CC(C)C)C(=O)N[C@@H](CCCNC(=N)N)C(=O)N[C@@H](CCC(N)=O)C(=O)N1CCC[C@H]1C(N)=O` (Stearoyl-DFRRLPGAFWQLRQP-NH2) as the compound, how does the CMC [9] read?
Its CMC is 0.8 µM.

What about the IC50 (Influenza A virus) of the same compound?
The IC50 was 52 µM.

And the IC50 (H3N2 subtype)?
The IC50 was 19 µM.

Which IC50 (Influenza A virus) does the source give for H-GWWYKGRARPVSAVA-NH2 here?
The IC50 was over 500 µM.

For `CCCCCCCCCCCCCCCCCC(=O)NCC(=O)N[C@@H](Cc1c[nH]c2ccccc12)C(=O)N[C@@H](Cc1c[nH]c2ccccc12)C(=O)N[C@@H](Cc1ccc(O)cc1)C(=O)N[C@@H](CCCCN)C(=O)NCC(=O)N[C@@H](CCCNC(=N)N)C(=O)N[C@@H](C)C(=O)N[C@@H](CCCNC(=N)N)C(=O)N[C@@H](C)C(=O)N[C@H](C(=O)N[C@@H](CO)C(=O)N[C@@H](C)C(=O)N[C@H](C(=O)N[C@@H](C)C(N)=O)C(C)C)C(C)C` (Stearoyl-GWWYKGRARAVSAVA-NH2), which CMC [9] is on record?
Its CMC is 0.8 µM.

What about the IC50 (Influenza A virus) of the same compound?
Its IC50 is 89 µM.

With H-LSWPLHAGRGFRWVS-OH as the compound, how does the fold change (FC) [1] read?
The fold change (FC) was 0.9.

What does the source list for H-GWWYKGRARPVSAVA-OH?
fold change (FC) [1]: 2.1; Kd ([2]; read-out: Kd): > 70 µM; Ratio [3]: 1; Kd ([4]; read-out: Kd): 1.5 µM; Kd ([5]; read-out: Kd): 1.5 µM; Kd ([6]; read-out: Kd): 9.8 µM; Ratio [10]: 6.5; Ratio [7]: 0.15; Ratio [8]: < 0.02; Activity (B16 [11]): Active; inhibition (B16 [12]): 61%; inhibition (B16 [13]): 46%; inhibition (B16 [14]): inactive; inhibition (B16 [15]): Active; inhibition (B16 [16]): inactive; Activity [17]: 39 ng/cm2

For H-LWRPVLFHSAVRALG-OH, which fold change (FC) [1] is on record?
The fold change (FC) was 1.7.

For `CCCCCCCCCCCCCCCCCC(=O)N[C@@H](C)C(=O)N[C@H](C(=O)N[C@@H](C)C(=O)N[C@@H](CO)C(=O)N[C@H](C(=O)N1CCC[C@H]1C(=O)N[C@@H](CCCNC(=N)N)C(=O)N[C@@H](C)C(=O)N[C@@H](CCCNC(=N)N)C(=O)NCC(=O)N[C@@H](CCCCN)C(=O)N[C@@H](Cc1ccc(O)cc1)C(=O)N[C@@H](Cc1c[nH]c2ccccc12)C(=O)N[C@@H](Cc1c[nH]c2ccccc12)C(=O)NCC(N)=O)C(C)C)C(C)C` (Stearoyl-AVASVPRARGKYWWG-NH2), which CMC [9] is on record?
Its CMC is 0.8 µM.

And the IC50 (Influenza A virus)?
Its IC50 is 44 µM.

What about the IC50 (H3N2 subtype) of the same compound?
The IC50 was 17 µM.

Which results are given for `CCCCCCCCCCCCCCCCCC(=O)N[C@@H](CCCNC(=N)N)C(=O)N[C@@H](C)C(=O)N[C@H](C(=O)N[C@@H](Cc1c[nH]c2ccccc12)C(=O)N[C@@H](CCCNC(=N)N)C(=O)N[C@@H](Cc1cnc[nH]1)C(=O)N[C@@H](CO)C(=O)N[C@H](C(=O)N[C@@H](C)C(=O)N[C@H](C(=O)N1CCC[C@H]1C(=O)N[C@@H](CO)C(=O)N[C@@H](Cc1cnc[nH]1)C(=O)N[C@@H](CO)C(=O)N[C@H](C(N)=O)C(C)C)[C@@H](C)O)C(C)C)C(C)C` (Stearoyl-RAVWRHSVATPSHSV-NH2)?
CMC [9]: 0.8 µM; IC50 (Influenza A virus): 6.5 µM; IC50 (H3N2 subtype): 68 µM

Which Activity [17] does the source give for H-DFRRLPGAFWQLRQP-OH here?
Its Activity is 119 ng/cm2.

With `CCCCCCCCCCCCCCCCCC(=O)NCC(=O)N[C@@H](C)C(=O)N[C@@H](Cc1c[nH]c2ccccc12)C(=O)N[C@@H](Cc1ccc(O)cc1)C(=O)N[C@@H](CCCCN)C(=O)NCC(=O)N[C@@H](CCCNC(=N)N)C(=O)N[C@@H](C)C(=O)N[C@@H](CCCNC(=N)N)C(=O)N1CCC[C@H]1C(=O)N[C@H](C(=O)N[C@@H](CO)C(=O)N[C@@H](C)C(=O)N[C@H](C(=O)N[C@@H](C)C(N)=O)C(C)C)C(C)C` (Stearoyl-GAWYKGRARPVSAVA-NH2) as the compound, how does the CMC [9] read?
The CMC was 0.8 µM.

What about the IC50 (Influenza A virus) of the same compound?
Its IC50 is 53 µM.
